Source: paper PMC2818544 (Bioorganic & medicinal chemistry, 2009)

Columns and labels:
RmlC and RmlD [1] = target: RmlC and RmlD (Mycobacterium tuberculosis, UniProt P9WH09); format: biochemical; conditions: read-out: Km of NADPH; cofactor; TDP-KDX at 200 μM
RmlC [2] = target: T1, RmlC (Mycobacterium tuberculosis, UniProt P9WH11); assay: 96-well RmlC/RmlD coupled assay, NADPH absorbance at 340 nm; format: biochemical
RmlC [3] = target: T1, RmlC; assay: Reversibility of inhibition; format: biochemical; conditions: 10 times IC50 pre-incubated 0 or 0.5 hr with 100x RmlC, diluted 100-fold
How it was run: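 Test compound incubated 0 or 0.5 hr at 25°C with concentrated RmlC in buffer, then diluted 100-fold. RmlD, TDP-KDX and NADPH were added, and activity was followed as the decrease in NADPH fluorescence (340/460 nm) over 200 min. Controls had no compound, or compound added only after dilution.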

RmlC [4] = target: T1, RmlC; assay: Time dependence of the onset of inhibition; format: biochemical; conditions: pre-incubation 0, 1, 2 or 3 hr
How it was run: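 Test compound came from a 16-point 2-fold serial dilution (2.5 mM top stock) and was diluted in water. It was pre-incubated 0–3 hr with 2x RmlC, RmlD and NADPH in 83.5 mM MOPS. TDP-KDX was then added and NADPH fluorescence followed over 90 min. IC50 came from a 4-parameter logistic fit of percent activity.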

RmlC [5] = target: T1, RmlC; assay: Mode of inhibition: TDP-KDX Km; format: biochemical
RmlC and RmlD [6] = format: biochemical, Mycobacterium tuberculosis; conditions: read-out: IC50 of the known inhibitor TDP
[7] = Cytotoxicity, CellTiter-Glo luminescence; format: cell-based; conditions: human, human aortic endothelial (HAE) cells

T1 sequence (P9WH11 whole entry, looked up): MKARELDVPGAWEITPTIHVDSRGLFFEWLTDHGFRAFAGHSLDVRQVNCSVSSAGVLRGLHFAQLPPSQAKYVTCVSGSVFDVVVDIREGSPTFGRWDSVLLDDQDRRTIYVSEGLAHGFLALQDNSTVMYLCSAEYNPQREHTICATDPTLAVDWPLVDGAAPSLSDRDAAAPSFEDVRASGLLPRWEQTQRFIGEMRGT
Sequence of RmlC and RmlD (Mycobacterium tuberculosis, UniProt P9WH09) (P9WH09 whole entry): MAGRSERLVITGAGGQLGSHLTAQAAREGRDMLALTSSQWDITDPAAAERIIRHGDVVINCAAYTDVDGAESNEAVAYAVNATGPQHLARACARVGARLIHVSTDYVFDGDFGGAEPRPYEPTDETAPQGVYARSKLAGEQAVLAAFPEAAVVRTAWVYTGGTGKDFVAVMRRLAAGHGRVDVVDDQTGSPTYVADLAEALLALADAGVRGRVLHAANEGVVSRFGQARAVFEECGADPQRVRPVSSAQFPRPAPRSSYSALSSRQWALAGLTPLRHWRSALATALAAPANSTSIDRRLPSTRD

NC(=O)C1=CN([C@@H]2O[C@H](COP(=O)(O)OP(=O)(O)OC[C@H]3O[C@@H](n4cnc5c(N)ncnc54)[C@H](OP(=O)(O)O)[C@@H]3O)[C@@H](O)[C@H]2O)C=CC1 [NADPH]
Km (RmlC and RmlD [1]): 12 µM

C=CCn1c2ccccc2c2nnc(SCn3c(=O)[nH]c4ccccc43)nc21 [SID 7972845]
fold increase of IC50 relative to 77074 (RmlC [2]): 86 fold

CCn1c2ccccc2c2nnc(SCCCn3c(=O)[nH]c4ccccc43)nc21 [SID 7975595, 1-(3-(5-ethyl-5H-[1,2,4]triazino[5,6-b]indol-3-ylthio)propyl)-1H-benzo[d]imidazol-2(3H)-one]
reversibility of inhibition (RmlC [3]): fully reversible inhibitor
change of IC50 with pre-incubation time (onset of inhibition) (RmlC [4]): No such decrease in IC50 was observed
Ki (RmlC [5]): 0.1 µM
affinity of inhibitor relative to TDP-KDX (Km versus Ki) (RmlC [5]; comparison of Km of TDP-KDX and Ki of inhibitor): approximately 2000 fold
mode of inhibition (RmlC [5]; versus substrate TDP-KDX): classical competitive inhibitor

Cc1cn([C@H]2C[C@H](O)[C@@H](COP(=O)(O)OP(=O)(O)O)O2)c(=O)[nH]c1=O [TDP, reference compound]
IC50 (RmlC and RmlD [6]): 340 µM

O=c1[nH]c2ccccc2n1CCCSc1nnc2c3ccccc3n(Cc3ccccc3)c2n1 [compound 77070]
fold increase of IC50 relative to SID 7975595 (R1 ethyl) (RmlC [2]): approximately 15 fold

CCCn1c2ccccc2c2nnc(SCCCn3c(=O)[nH]c4ccccc43)nc21 [compound 77071]
fold increase of IC50 relative to 77074 (RmlC [2]): 10 fold

COc1cccc2c1C(=O)c1c(O)c3c(c(O)c1C2=O)C[C@@](O)(C(=O)CO)C[C@@H]3O[C@H]1C[C@H](N)[C@H](O)[C@H](C)O1 [doxorubicin]
IC50 at 24 h [7]: ~10 µM
